Legend:
[1] = Concentration which elicits cytotoxicity in 50% of uninfected human lymphocyte derived CEM cells; assay type: cell-based, CCRF-CEM; conditions: uninfected CCRF-CEM cells, read-out: TC50 (the source's name)
In short: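 Cytotoxicity measured in uninfected human lymphocyte-derived CEM cells by XTT protocol.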

[2] = biological target: Human immunodeficiency virus type 1 protease (Human immunodeficiency virus 1, UniProt Q72874); test: Activity of potent nonpeptidic inhibitor against protease
In short: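 Incubated with 40 µM His-Lys-Ala-Arg-Val-Leu-(p-NO₂-Phe)-Glu-Ala-Nle-Ser-NH₂ in 1.0% DMSO, pH 6.2 MES buffer (DTT, NaCl, EDTA, PEG 8000) for 60 min at 37 °C, then TFA quench. Substrate and product separated by reverse-phase HPLC, read at 220 nm. % control = conversion with inhibitor / conversion without × 100; IC50 derived.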

[3] = tested on: Human immunodeficiency virus 1; test: Effective concentration at which 50% of the HIV-IIIB-infected human lymphocyte-derived CEM cells protected from HIV-1 infection; conditions: Human immunodeficiency virus 1, CCRF-CEM

Cc1cc(SC2=C(O)OC(CCc3ccc(N)cc3)(C(C)C)CC2=O)c(C(C)(C)C)cc1OS(=O)(=O)c1cccnc1 (stereo not given)
CC50 [1]: 66 µM | IC50 [2]: 0.0041 µM | EC50 [3]: 2.2 µM

Cc1cc(SC2=C(O)OC(CCc3ccc(O)cc3)(C3CC3)CC2=O)c(C(C)(C)C)cc1NS(=O)(=O)c1ccccc1 (stereo not given)
CC50 [1]: 76 µM | IC50 [2]: 0.0036 µM | EC50 [3]: 2.4 µM

Cc1cc(SC2=C(O)OC(C)(CCc3ccc(O)cc3)CC2=O)c(C(C)(C)C)cc1NS(=O)(=O)c1ccccc1 (stereo not given)
CC50 [1]: > 100 µM | IC50 [2]: 0.0015 µM | EC50 [3]: 5.2 µM

Cc1cc(SC2=C(O)OC(C)(CCc3ccc(O)cc3)CC2=O)c(C(C)(C)C)cc1NS(=O)(=O)c1ccc(C#N)cc1 (stereo not given)
CC50 [1]: > 100 µM | IC50 [2]: 0.0021 µM | EC50 [3]: 5 µM

Cc1cc(SC2=C(O)OC(C)(CCc3ccc(O)cc3)CC2=O)c(C(C)(C)C)cc1OS(=O)(=O)c1ccc(F)cc1 (stereo not given)
CC50 [1]: 100 µM | IC50 [2]: 0.0169 µM | EC50 [3]: 6.3 µM

Cc1cc(SC2=C(O)OC(CCc3ccc(N)cc3)(C(C)C)CC2=O)c(C(C)(C)C)cc1OS(=O)(=O)c1ccc(C#N)cc1 (stereo not given)
CC50 [1]: 53 µM | IC50 [2]: 0.0013 µM | EC50 [3]: 0.4 µM

CCNS(=O)(=O)Nc1cc(C(C)(C)C)c(SC2=C(O)OC(CCc3ccccc3)(C(C)C)CC2=O)cc1C (stereo not given)
CC50 [1]: 77 µM | IC50 [2]: 0.0033 µM | EC50 [3]: 1.2 µM

Cc1cc(SC2=C(O)OC(CCc3ccc(N)cc3)(C(C)C)CC2=O)c(C(C)(C)C)cc1OS(=O)(=O)c1cccs1 (stereo not given)
CC50 [1]: 66 µM | IC50 [2]: 0.0185 µM | EC50 [3]: 6 µM

Cc1cc(SC2=C(O)OC(CCc3ccc(O)cc3)(C3CCCC3)CC2=O)c(C(C)(C)C)cc1NS(=O)(=O)c1ccccc1 (stereo not given)
CC50 [1]: 67 µM | IC50 [2]: 0.0086 µM | EC50 [3]: 2.5 µM

Cc1cc(SC2=C(O)OC(CCc3ccc(O)cc3)(C(C)C)CC2=O)c(C(C)(C)C)cc1OS(=O)(=O)c1ccccn1 (stereo not given)
CC50 [1]: 84 µM | IC50 [2]: 0.005 µM | EC50 [3]: 0.7 µM

Cc1cc(SC2=C(O)OC(CCc3ccc(O)cc3)(C(C)C)CC2=O)c(C(C)(C)C)cc1NS(=O)(=O)c1ccc(Cl)cc1 (stereo not given)
CC50 [1]: 66 µM | IC50 [2]: 0.0053 µM | EC50 [3]: 1.6 µM

Cc1cc(SC2=C(O)OC(CCc3ccc(O)cc3)(C(C)C)CC2=O)c(C(C)(C)C)cc1NS(=O)(=O)c1ccccn1 (stereo not given)
CC50 [1]: > 100 µM | IC50 [2]: 0.0026 µM | EC50 [3]: 4.1 µM

Cc1cc(SC2=C(O)OC(C)(CCc3ccc(O)cc3)CC2=O)c(C(C)(C)C)cc1NS(=O)(=O)c1ccc(-c2cccs2)cc1 (stereo not given)
CC50 [1]: > 100 µM | IC50 [2]: 0.0063 µM | EC50 [3]: 5.6 µM

Cc1cc(SC2=C(O)OC(CCc3ccccc3)(C(C)C)CC2=O)c(C(C)(C)C)cc1NS(=O)(=O)Cn1ccnc1 (stereo not given)
CC50 [1]: > 100 µM | IC50 [2]: 0.0019 µM | EC50 [3]: 4.2 µM

Cc1cc(SC2=C(O)OC(C)(CCc3ccc(O)cc3)CC2=O)c(C(C)(C)C)cc1NS(=O)(=O)c1ccc(F)cc1 (stereo not given)
CC50 [1]: 93 µM | IC50 [2]: 0.0037 µM | EC50 [3]: 5.6 µM

Cc1cc(SC2=C(O)OC(CCc3ccc(O)cc3)(C3CCCCC3)CC2=O)c(C(C)(C)C)cc1OS(=O)(=O)c1ccc(C#N)cc1 (stereo not given)
CC50 [1]: 29 µM | IC50 [2]: 0.021 µM | EC50 [3]: 2.6 µM

Cc1cc(SC2=C(O)OC(C)(CCc3ccc(O)cc3)CC2=O)c(C(C)(C)C)cc1NS(=O)(=O)Cn1ccnc1 (stereo not given)
CC50 [1]: > 100 µM | IC50 [2]: 0.0019 µM | EC50 [3]: 58 µM

Cc1cc(SC2=C(O)OC(CCc3ccc(O)cc3)(C(C)C)CC2=O)c(C(C)(C)C)cc1NS(=O)(=O)c1ccc(F)cc1 (stereo not given)
CC50 [1]: 66 µM | IC50 [2]: 0.0041 µM | EC50 [3]: 1.8 µM

CCNS(=O)(=O)Nc1cc(C(C)(C)C)c(SC2=C(O)OC(CCc3ccc(O)cc3)(C(C)C)CC2=O)cc1C (stereo not given)
CC50 [1]: > 100 µM | IC50 [2]: 0.0017 µM | EC50 [3]: 3.3 µM

Cc1cc(SC2=C(O)OC(C)(CCc3ccc(O)cc3)CC2=O)c(C(C)(C)C)cc1OS(=O)(=O)c1ccccc1 (stereo not given)
CC50 [1]: 82 µM | IC50 [2]: 0.0098 µM | EC50 [3]: 12 µM

Cc1cc(SC2=C(O)OC(C)(CCc3ccc(O)cc3)CC2=O)c(C(C)(C)C)cc1NS(=O)(=O)c1ccc(C(F)(F)F)cc1 (stereo not given)
CC50 [1]: 79 µM | IC50 [2]: 0.0123 µM | EC50 [3]: 3.5 µM

Cc1cc(SC2=C(O)OC(CCc3ccccc3)(C(C)C)CC2=O)c(C(C)(C)C)cc1N (stereo not given)
CC50 [1]: 69 µM | IC50 [2]: 0.0036 µM | EC50 [3]: 1.9 µM

CCNS(=O)(=O)Oc1cc(C(C)(C)C)c(SC2=C(O)OC(CCc3ccc(N)cc3)(C(C)C)CC2=O)cc1C (stereo not given)
CC50 [1]: 83 µM | EC50 [3]: 0.7 µM

Cc1cc(SC2=C(O)OC(CCc3ccc(N)cc3)(C(C)C)CC2=O)c(C(C)(C)C)cc1OS(=O)(=O)N(C)C (stereo not given)
CC50 [1]: 64 µM | EC50 [3]: 0.8 µM

Cc1cc(SC2=C(O)OC(CCc3ccc(O)cc3)(C(C)C)CC2=O)c(C(C)(C)C)cc1OS(=O)(=O)N(C)C (stereo not given)
CC50 [1]: 70 µM

Cc1cc(SC2=C(O)OC(CCc3ccccc3)(C(C)C)CC2=O)c(C(C)(C)C)cc1NS(=O)(=O)c1cccs1 (stereo not given)
CC50 [1]: 61 µM | IC50 [2]: 0.0036 µM | EC50 [3]: 2.1 µM

Cc1cc(SC2=C(O)OC(CCc3ccc(O)cc3)(C(C)C)CC2=O)c(C(C)(C)C)cc1NS(C)(=O)=O (stereo not given)
CC50 [1]: > 100 µM | IC50 [2]: 0.004 µM | EC50 [3]: 5.3 µM

Cc1cc(SC2=C(O)OC(CCc3ccccc3)(C(C)C)CC2=O)c(C(C)(C)C)cc1NS(=O)(=O)c1cccnc1 (stereo not given)
CC50 [1]: 76 µM | IC50 [2]: 0.0035 µM | EC50 [3]: 1.6 µM

Cc1cc(SC2=C(O)OC(CCc3ccc(O)cc3)(C(C)C)CC2=O)c(C(C)(C)C)cc1OS(=O)(=O)c1ccccc1 (stereo not given)
CC50 [1]: 66 µM | IC50 [2]: 0.0104 µM | EC50 [3]: 1.6 µM

Cc1cc(SC2=C(O)OC(C)(CCc3ccc(O)cc3)CC2=O)c(C(C)(C)C)cc1NS(C)(=O)=O (stereo not given)
CC50 [1]: > 100 µM | IC50 [2]: 0.0097 µM | EC50 [3]: 19 µM

Cc1cc(SC2=C(O)OC(CCc3ccc(O)cc3)(C(C)C)CC2=O)c(C(C)(C)C)cc1OS(=O)(=O)c1ccc(F)cc1 (stereo not given)
CC50 [1]: 66 µM | IC50 [2]: 0.0096 µM | EC50 [3]: 0.8 µM

Cc1cc(SC2=C(O)OC(CCc3ccccc3)(C(C)C)CC2=O)c(C(C)(C)C)cc1OS(=O)(=O)c1cccnc1 (stereo not given)
CC50 [1]: 65 µM | IC50 [2]: 0.014 µM | EC50 [3]: 4.6 µM

Cc1cc(SC2=C(O)OC(CCc3ccccc3)(C(C)C)CC2=O)c(C(C)(C)C)cc1OS(=O)(=O)c1ccccn1 (stereo not given)
CC50 [1]: 65 µM | IC50 [2]: 0.0067 µM | EC50 [3]: 1.4 µM

Cc1cc(SC2=C(O)OC(C)(CCc3ccc(O)cc3)CC2=O)c(C(C)(C)C)cc1NS(=O)(=O)c1ccc(Cl)cc1 (stereo not given)
CC50 [1]: 71 µM | IC50 [2]: 0.0035 µM | EC50 [3]: 3.9 µM

Cc1cc(SC2=C(O)OC(CCc3ccc(O)cc3)(C(C)C)CC2=O)c(C(C)(C)C)cc1NS(=O)(=O)N(C)C (stereo not given)
CC50 [1]: > 100 µM | IC50 [2]: 0.0036 µM | EC50 [3]: 1.7 µM

Cc1cc(SC2=C(O)OC(CCc3ccc(O)cc3)(C(C)C)CC2=O)c(C(C)(C)C)cc1NS(=O)(=O)c1cccs1 (stereo not given)
CC50 [1]: > 100 µM | IC50 [2]: 0.0087 µM | EC50 [3]: 1.8 µM

Cc1cc(SC2=C(O)OC(CCc3ccccc3)(C(C)C)CC2=O)c(C(C)(C)C)cc1OS(=O)(=O)Cn1ccnc1 (stereo not given)
CC50 [1]: 66 µM | IC50 [2]: 0.003 µM | EC50 [3]: 1.1 µM

Cc1cc(SC2=C(O)OC(CCc3ccc(O)cc3)(C(C)C)CC2=O)c(C(C)(C)C)cc1NS(=O)(=O)c1cccnc1 (stereo not given)
CC50 [1]: > 100 µM | IC50 [2]: 0.0026 µM | EC50 [3]: 5.8 µM

Cc1cc(SC2=C(O)OC(CCc3ccc(O)cc3)(C3CCCCC3)CC2=O)c(C(C)(C)C)cc1OS(=O)(=O)c1ccccc1 (stereo not given)
CC50 [1]: 59 µM | IC50 [2]: 0.131 µM | EC50 [3]: > 59 µM

Cc1cc(SC2=C(O)OC(CCc3ccc(O)cc3)(C3CCCCC3)CC2=O)c(C(C)(C)C)cc1OS(=O)(=O)c1ccc(F)cc1 (stereo not given)
CC50 [1]: 66 µM | IC50 [2]: 0.029 µM | EC50 [3]: 9.5 µM

Cc1cc(SC2=C(O)OC(C)(CCc3ccc(O)cc3)CC2=O)c(C(C)(C)C)cc1N (stereo not given)
CC50 [1]: > 100 µM | IC50 [2]: 0.013 µM | EC50 [3]: 3.7 µM

Cc1cc(SC2=C(O)OC(CCc3ccc(O)cc3)(C(C)C)CC2=O)c(C(C)(C)C)cc1N (stereo not given)
CC50 [1]: 92 µM | EC50 [3]: 1 µM

CCNS(=O)(=O)Oc1cc(C(C)(C)C)c(SC2=C(O)OC(CCc3ccc(O)cc3)(C(C)C)CC2=O)cc1C (stereo not given)
CC50 [1]: > 100 µM | EC50 [3]: 1 µM

CC(=O)Nc1ccc(S(=O)(=O)Nc2cc(C(C)(C)C)c(SC3=C(O)OC(C)(CCc4ccc(O)cc4)CC3=O)cc2C)cc1 (stereo not given)
CC50 [1]: > 100 µM | EC50 [3]: 55 µM
